From PubChem BioAssay
HIV Env fusion: HIV envelope-mediated fusion inhibition; AID 651610; inhibition, % at 12.3 µM; HeLa-JRFL Env/CEM21 cell fusion, luciferase; 360,000 tested, 1.1% active;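 active = mean replicate inhibition score of at least 50 and every replicate individually at or above 50; inconclusive = only one of the two criteria met; inactive = mean below 50 and not all replicates reaching 50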;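 note: 0% = plate neutral controls and 100% = maraviroc near 300 nM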
Ecoli rRNA inh: inhibits bacterial ribosomal RNA function over humanized ribosomes; E. coli WT GFP vs humanized-ribosome RFP mutants, fluorescence, 24 h; hits give low values; DMSO median 0, no signal -100; GFP signal change (wild-type ribosome), % (concentration not given with the values); 350,000 tested, 1.6% active;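 active = significant combined selectivity score with lowered wild-type GFP, culture density cut under 30%, mutant RFP and density less affected; inactive = any of these conditions unmet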
miR122 inh: inhibitors of miR-122 in Huh7 cells; 340,000 tested, 0.3% active; activation (reporter increase), % at 12.5 µM; AID 602342; Huh7 miR-122 Renilla luciferase sensor, 48 h; neutral wells = 0, positive control = 100;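 active = mean replicate activation score at least 90 and every replicate individually at or above 90; inconclusive = only one of the two criteria met; inactive = neither criterion met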;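 note: higher luciferase means less miR-122 activity so hits act as miR-122 inhibitors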
INS-1E GSIS act: primary screen for activators of insulin secretion dependent on glucose, INS-1E cells, GLuc reporter luminescence. 370,000 tested, 0.61% active. INS-1E GLuc reporter insulin secretion, 2-3 h. AID 743287. activation, % at 16.6 µM;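 active = lowest replicate activation of at least 40%, so every replicate reaches that level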;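 note: 0% = median of neutral control wells and 100% = median of IBMX positive control wells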
Cneo AK release: causes C. neoformans cell lysis. adenylate kinase release luminescence, 4 h; normalised: neutral wells 0, clomiphene wells 100. lysis activity, % at 15 µM. 360,000 tested, 0.2% active. AID 651654;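 active = mean lysis activity across replicates of at least 80%, whatever share of replicates individually reach that level; inactive = mean lysis activity below 80%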
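Test system: log-phase Cryptococcus neoformans yeast cells. Input: 5 × 10^6 yeast cells/mL. Medium: fresh YPD growth medium. Doses: single dose. Incubation: static 4 h at 37 °C with compound, 1 h detection. Measured by: luminescent adenylate kinase detection reagent. Read-out: signal increase indicating cell lysis. Benchmarks: Clomiphene.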
CFTR F508del cor: correctors of CFTR F508del function in bronchial epithelial cells; CFBE cells, YFP halide quenching; stimulated with forskolin plus potentiator P3; % fluorescence drop versus neutral controls; activity (quench increase), % at 7.58 µM; 350,000 tested, 0.36% active; AID 720511;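 active = mean added fluorescence quench of at least 8% versus neutral control, with both replicates also reaching 8%; inconclusive = only one of the mean or replicate conditions met; inactive = mean below 8% and not both replicates reaching 8%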;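 note: cells transiently co-express mutant CFTR-F508del with the halide-sensitive YFP; corrector assay measuring rescue of mutant channel to the surface after 24 h compound exposure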
* = called active by the depositor; ! = not confirmed by another sample; [ ] = dose if it differs, or a comment. Hits are enriched below; roughly 3.1% of the tested compounds scored in any of these assays.

Screening COc1ccc(NS(=O)(=O)c2cc(NC(=O)c3ccc(=O)[nH]c3)ccc2N2CCCC2)cc1 returned HIV Env fusion -57.1, Ecoli rRNA inh -21.1, miR122 inh 154.6*, INS-1E GSIS act 0.0, Cneo AK release -1.3 and CFTR F508del cor -4.2.
`C[C@@H]1CN([C@@H](C)CO)C(=O)c2cc(NC(=O)NC3CCCCC3)ccc2O[C@@H](C)CCCCO[C@H]1CN(C)C(=O)Nc1cccc2ccccc12` gave HIV Env fusion 43.1[16.7 µM], Ecoli rRNA inh 6.4, miR122 inh -4.4[16.7 µM], INS-1E GSIS act 6.3, Cneo AK release -4.0 and CFTR F508del cor -2.8.
CCCCC(=O)Nc1ccc(C(=O)NNC(=O)CCc2ccccc2)cc1 was read as Ecoli rRNA inh 17.1, INS-1E GSIS act -2.7, Cneo AK release 0.9 and CFTR F508del cor 1.0.
OCC1OC(n2cnc3c(/C=C(\O)c4ccccc4)ncnc32)C(O)C1O (centres undefined) was read as HIV Env fusion 55.0*, Ecoli rRNA inh 6.9, miR122 inh 27.5, INS-1E GSIS act 4.3 and CFTR F508del cor 3.2.
`CCc1ccccc1NC(=O)c1cccc(NC(=O)/C=C/c2ccco2)c1` gave HIV Env fusion 7.5, miR122 inh 23.5, INS-1E GSIS act -16.1 and Cneo AK release -6.1.
`c1ccc(CNc2ncnc3ccccc23)cc1` gave HIV Env fusion 106.4*!, miR122 inh 7.2, Cneo AK release -1.6 and CFTR F508del cor 1.1.
`CNC[C@H]1OCCCC[C@H](C)Oc2ccc(NS(=O)(=O)c3cccs3)cc2C(=O)N([C@@H](C)CO)C[C@H]1C` gave HIV Env fusion 10.3[16.7 µM], Ecoli rRNA inh -0.6, miR122 inh 9.6[16.7 µM], INS-1E GSIS act 9.2, Cneo AK release -5.2 and CFTR F508del cor 0.3.
C[C@H]1CN([C@@H](C)CO)C(=O)Cc2cc(NS(=O)(=O)c3ccc(F)cc3)ccc2O[C@H]1CN(C)S(=O)(=O)c1cn(C)cn1 was read as HIV Env fusion -8.6[16.7 µM], Ecoli rRNA inh 0.7, miR122 inh 7.0[16.7 µM], INS-1E GSIS act 21.3, Cneo AK release -4.0 and CFTR F508del cor -4.1.
For O=C1Cc2c([nH]c3ccc([N+](=O)[O-])cc23)-c2ccccc2N1 the results were HIV Env fusion 95.6*, Ecoli rRNA inh -12.9, INS-1E GSIS act 20.0 and CFTR F508del cor -6.9.
For CNC[C@@H]1Oc2c(NS(=O)(=O)c3cccs3)cccc2C(=O)N([C@@H](C)CO)C[C@H]1C the results were Ecoli rRNA inh 4.1, miR122 inh -3.1[16.7 µM], INS-1E GSIS act 12.4, Cneo AK release 86.5* and CFTR F508del cor -3.0.
Screening CN1N=C2c3ccccc3CCCC2C1c1ccc(F)cc1 (centres undefined) returned HIV Env fusion -20.6, Ecoli rRNA inh -40.0* and INS-1E GSIS act -0.8.
`CC(=O)Nc1nc2ccccc2n1Cc1ccccc1Cl` gave HIV Env fusion 10.8, Ecoli rRNA inh -23.2*, miR122 inh 17.8, INS-1E GSIS act 4.4 and CFTR F508del cor -13.7.
Screening COC(=O)[C@@]1(C)[C@H]2C(=O)N(Cc3ccccc3)C(=O)[C@H]2[C@H]2CN=C(SCc3ccc(C)cc3)N21 returned HIV Env fusion 65.1*, Ecoli rRNA inh 6.1, miR122 inh -5.1, INS-1E GSIS act -14.9, Cneo AK release 5.2 and CFTR F508del cor 2.0.
Screening c1ccc(OCc2nn3c(C4CCCCC4)nnc3s2)cc1 returned HIV Env fusion 63.2*, miR122 inh 2.8, INS-1E GSIS act -1.3 and Cneo AK release 2.1.
`O=C(N[C@@H]1CC[C@@H](CCNS(=O)(=O)c2ccc(Cl)cc2)O[C@H]1CO)c1cccc(F)c1` gave HIV Env fusion 3.5[16.7 µM], Ecoli rRNA inh -3.1, INS-1E GSIS act 1.3, Cneo AK release -2.6 and CFTR F508del cor 0.1.
`O=C(NN1C(=O)C2C3C=CC(O3)C2C1=O)c1cccc(O)c1` (centres undefined) gave Ecoli rRNA inh 2.7, INS-1E GSIS act 3.0 and CFTR F508del cor 0.6.
CC(=O)C(=Cc1ccc(Cl)cc1)C(=O)c1ccccc1 was read as HIV Env fusion -228.0, Ecoli rRNA inh -35.0*, INS-1E GSIS act -32.8 and CFTR F508del cor 4.6.
CCCNC(=O)N1[C@H](CNC(=O)CC)[C@@H](c2ccc(C3=CCCC3)cc2)[C@@H]1CO was read as Ecoli rRNA inh 2.2, miR122 inh 18.0[16.7 µM], INS-1E GSIS act -22.3, Cneo AK release 0.1 and CFTR F508del cor -5.0.
`COc1ccc(S(=O)(=O)N(C)C[C@@H]2Oc3ccc(NC(=O)NC4CCCCC4)cc3CC(=O)N([C@@H](C)CO)C[C@@H]2C)cc1` gave HIV Env fusion -7.3[16.7 µM], Ecoli rRNA inh -1.4, miR122 inh -6.8[16.7 µM], INS-1E GSIS act -16.8, Cneo AK release -0.2 and CFTR F508del cor -0.9.
COc1cccc(S(=O)(=O)N(C)C[C@@H]2Oc3cc(C#CCC(C)C)ccc3S(=O)(=O)N([C@H](C)CO)C[C@@H]2C)c1 was read as HIV Env fusion 61.8*[16.7 µM], Ecoli rRNA inh 2.5, miR122 inh -6.9[16.7 µM], INS-1E GSIS act -0.4, Cneo AK release 4.1 and CFTR F508del cor 0.1.
CCc1nnc(NC(=O)CSc2nc3cc4c(cc3cc2CC)OCCO4)s1 was read as miR122 inh 5.2, INS-1E GSIS act 49.4* and Cneo AK release 6.4.
Screening N#C[C@@H]1[C@@H](c2ccccc2-c2ccc(F)cc2)[C@H](CO)N1C(=O)NC1CCCC1 returned Ecoli rRNA inh -7.1, INS-1E GSIS act -29.6 and CFTR F508del cor 1.6.
Screening C[C@H](CO)N1C[C@H](C)[C@H](CN(C)C(=O)Nc2ccc(F)cc2)Oc2c(NC(=O)Nc3ccc(F)cc3)cccc2C1=O returned HIV Env fusion 1.0[16.7 µM], Ecoli rRNA inh -11.4, miR122 inh 0.0[16.7 µM], INS-1E GSIS act -12.6, Cneo AK release -3.8 and CFTR F508del cor 1.8.
O=C(CC(c1ccccc1)c1ccccc1O)N1CCCC1 (centres undefined) was read as Ecoli rRNA inh -1.2, INS-1E GSIS act 3.2 and Cneo AK release 6.1.
For CC(C)CNC(=O)c1nn(Cc2ccccc2)c(=O)c2ccccc12 the results were HIV Env fusion 10.1, Ecoli rRNA inh 2.0, miR122 inh 7.5, INS-1E GSIS act 18.5, Cneo AK release -0.6 and CFTR F508del cor 1.2.
O=C(CCS(=O)(=O)c1ccccc1)Nc1ncc([N+](=O)[O-])s1 was read as HIV Env fusion 12.1, Ecoli rRNA inh -21.6*, miR122 inh 0.1, INS-1E GSIS act -8.5, Cneo AK release -1.6 and CFTR F508del cor -0.1.
